Among the data in ChEMBL document CHEMBL1811853, “Design and evaluation of 3-aminopyrazolopyridinone kinase inhibitors inspired by the natural product indirubin” (Bioorg Med Chem, 2011) are solubility and inhibition values, retold here.

Series [1] can be described thus: Aqueous solubility of the compound by HPLC analysis. The class given is physicochemical. Particulars: water. The method, boiled down: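 Solubility determined by HPLC measurement of the concentration in saturated aqueous solutions of the compounds.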
In series [2] the target is Insulin receptor (Homo sapiens) (UniProt P06213). In words: Inhibition of INSR at 30 uM by microfluidic mobility shift assay. The method, boiled down:
(§1)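 Single-concentration screen, singlicate, 30 uM final (diluted from 1 mM DMSO solutions), fluorescently tagged peptide substrate appropriate to each kinase, ATP at apparent Km for each protein. Phosphorylated and unphosphorylated peptides separated electrophoretically; conversion is the phosphorylated peak area over the sum of both peaks. No-inhibitor and no-ATP controls; H89 reference on each plate.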

The target of series [3] is T1, Serine/threonine-protein kinase D2 (Homo sapiens) (UniProt Q9BZL6).
T1 sequence (whole entry): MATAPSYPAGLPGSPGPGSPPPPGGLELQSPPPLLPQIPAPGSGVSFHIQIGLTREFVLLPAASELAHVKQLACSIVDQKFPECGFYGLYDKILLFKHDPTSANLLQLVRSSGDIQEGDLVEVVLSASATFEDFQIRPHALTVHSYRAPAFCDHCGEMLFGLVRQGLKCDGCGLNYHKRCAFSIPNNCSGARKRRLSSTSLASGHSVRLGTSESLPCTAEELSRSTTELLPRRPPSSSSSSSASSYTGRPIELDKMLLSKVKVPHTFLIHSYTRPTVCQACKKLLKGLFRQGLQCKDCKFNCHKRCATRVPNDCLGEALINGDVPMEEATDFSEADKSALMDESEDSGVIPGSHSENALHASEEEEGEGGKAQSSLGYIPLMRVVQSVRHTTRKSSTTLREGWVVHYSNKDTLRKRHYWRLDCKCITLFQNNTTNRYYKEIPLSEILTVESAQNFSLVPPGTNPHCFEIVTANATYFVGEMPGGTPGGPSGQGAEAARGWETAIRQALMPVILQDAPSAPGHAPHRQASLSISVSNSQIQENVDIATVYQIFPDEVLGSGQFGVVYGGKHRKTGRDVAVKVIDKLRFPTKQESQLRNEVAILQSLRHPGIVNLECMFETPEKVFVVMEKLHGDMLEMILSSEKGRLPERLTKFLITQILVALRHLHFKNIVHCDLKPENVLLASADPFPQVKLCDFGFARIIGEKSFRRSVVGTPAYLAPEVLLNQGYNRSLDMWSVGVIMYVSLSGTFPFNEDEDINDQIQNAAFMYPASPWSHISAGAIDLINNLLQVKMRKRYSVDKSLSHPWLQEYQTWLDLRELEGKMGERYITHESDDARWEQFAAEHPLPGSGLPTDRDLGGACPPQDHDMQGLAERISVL
In words: Inhibition of PKD2 at 30 uM by microfluidic mobility shift assay. The procedure, abridged: as §1

The target in series [4] is MAP kinase-activated protein kinase 2 (Homo sapiens, UniProt P49137). In words: Inhibition of MAPKAPK2 at 30 uM by microfluidic mobility shift assay. The method, boiled down:
as §1

The target of series [5] is Ribosomal protein S6 kinase alpha-5 (Homo sapiens) (UniProt O75582). In words: Inhibition of MSK1 at 30 uM by microfluidic mobility shift assay. The procedure, abridged: as §1
Series [6] has as its target Glycogen synthase kinase-3 beta (Homo sapiens) (UniProt P49841). Put plainly: Inhibition of GSK3B at 30 uM by microfluidic mobility shift assay. The method, boiled down:
as §1

The target in series [7] is RAC-alpha serine/threonine-protein kinase (Homo sapiens) (UniProt P31749). Put plainly: Inhibition of AKT1 at 30 uM by microfluidic mobility shift assay. The procedure, abridged:
as §1

The target of series [8] is Proto-oncogene tyrosine-protein kinase Src (Homo sapiens, UniProt P12931). In words: Inhibition of SRC at 30 uM by microfluidic mobility shift assay. The method, boiled down: as §1
Series [9] deals with Mitogen-activated protein kinase 3 (Homo sapiens) (UniProt P27361). In words: Inhibition of ERK1 at 30 uM by microfluidic mobility shift assay. The procedure, abridged: as §1
For series [10], the target named is Tyrosine-protein kinase Fyn (Homo sapiens, UniProt P06241). In words: Inhibition of FYN at 30 uM by microfluidic mobility shift assay. The method, boiled down: as §1
The target of series [11] is RAC-beta serine/threonine-protein kinase (Homo sapiens) (UniProt P31751). In words: Inhibition of AKT2 at 30 uM by microfluidic mobility shift assay. The method, boiled down:
as §1

Series [12] concerns the target Serine/threonine-protein kinase Chk2 (Homo sapiens, UniProt O96017). In words: Inhibition of CHK2 at 30 uM by microfluidic mobility shift assay. The procedure, abridged:
as §1

Series [13] has as its target Mitogen-activated protein kinase 14 (Homo sapiens, UniProt Q16539). Put plainly: Inhibition of p38alpha at 30 uM by microfluidic mobility shift assay. The procedure, abridged:
as §1

The target of series [14] is Tyrosine-protein kinase Lck (Homo sapiens, UniProt P06239). Put plainly: Inhibition of LCK at 30 uM by microfluidic mobility shift assay. The method, boiled down:
as §1

In series [15] the target is Tyrosine-protein kinase ABL1 (Homo sapiens, UniProt P00519). In words: Inhibition of ABL at 30 uM by microfluidic mobility shift assay. The method, boiled down: as §1
The target in series [16] is Mitogen-activated protein kinase 1 (Homo sapiens) (UniProt P28482). Put plainly: Inhibition of ERK2 at 30 uM by microfluidic mobility shift assay. The method, boiled down: as §1
A short description of series [17]: Inhibition of PKA at 30 uM by microfluidic mobility shift assay. The method, boiled down:
as §1

Series [18] addresses Tyrosine-protein kinase Lyn (Homo sapiens, UniProt P07948). Put plainly: Inhibition of LYN at 30 uM by microfluidic mobility shift assay. The method, boiled down:
as §1

The target in series [19] is Ribosomal protein S6 kinase alpha-1 (Homo sapiens) (UniProt Q15418). Put plainly: Inhibition of RSK1 at 30 uM by microfluidic mobility shift assay. The procedure, abridged:
as §1

For series [20], the target named is T2, Serine/threonine-protein kinase Chk1 (Homo sapiens) (UniProt O14757).
T2 sequence (whole entry): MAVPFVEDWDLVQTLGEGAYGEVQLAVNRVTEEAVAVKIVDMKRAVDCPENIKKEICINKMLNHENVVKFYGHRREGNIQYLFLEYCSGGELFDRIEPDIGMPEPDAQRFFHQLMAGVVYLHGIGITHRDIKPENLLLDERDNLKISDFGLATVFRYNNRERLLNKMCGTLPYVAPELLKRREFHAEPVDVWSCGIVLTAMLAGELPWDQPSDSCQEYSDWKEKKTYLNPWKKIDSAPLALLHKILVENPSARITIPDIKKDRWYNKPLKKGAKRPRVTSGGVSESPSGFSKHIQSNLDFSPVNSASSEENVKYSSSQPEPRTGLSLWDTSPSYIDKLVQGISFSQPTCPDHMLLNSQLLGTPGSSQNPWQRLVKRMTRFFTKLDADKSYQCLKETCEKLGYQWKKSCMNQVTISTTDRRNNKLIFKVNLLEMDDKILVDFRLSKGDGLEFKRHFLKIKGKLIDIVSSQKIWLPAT
Put plainly: Inhibition of CHK1 at 30 uM by microfluidic mobility shift assay. The method, boiled down:
as §1

Series [21] deals with T3, MAP kinase-activated protein kinase 5 (Homo sapiens) (UniProt Q8IW41).
T3 sequence (whole entry): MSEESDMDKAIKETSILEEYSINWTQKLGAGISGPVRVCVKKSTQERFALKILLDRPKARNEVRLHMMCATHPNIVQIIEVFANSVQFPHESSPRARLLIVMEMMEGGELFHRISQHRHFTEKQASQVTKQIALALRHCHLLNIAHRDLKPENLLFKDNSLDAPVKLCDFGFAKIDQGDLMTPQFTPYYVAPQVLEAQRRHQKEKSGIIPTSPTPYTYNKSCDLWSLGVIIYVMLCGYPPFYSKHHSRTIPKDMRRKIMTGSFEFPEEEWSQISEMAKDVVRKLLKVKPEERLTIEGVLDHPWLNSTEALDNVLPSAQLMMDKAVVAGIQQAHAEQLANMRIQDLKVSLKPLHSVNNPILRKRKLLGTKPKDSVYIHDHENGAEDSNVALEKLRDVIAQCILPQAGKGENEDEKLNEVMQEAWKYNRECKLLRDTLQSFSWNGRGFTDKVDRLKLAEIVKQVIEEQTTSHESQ
Put plainly: Inhibition of PRAK1 at 30 uM by microfluidic mobility shift assay. The method, boiled down:
as §1

For series [22], the target named is T4, Aurora kinase A (Homo sapiens) (UniProt O14965).
T4 sequence (whole entry): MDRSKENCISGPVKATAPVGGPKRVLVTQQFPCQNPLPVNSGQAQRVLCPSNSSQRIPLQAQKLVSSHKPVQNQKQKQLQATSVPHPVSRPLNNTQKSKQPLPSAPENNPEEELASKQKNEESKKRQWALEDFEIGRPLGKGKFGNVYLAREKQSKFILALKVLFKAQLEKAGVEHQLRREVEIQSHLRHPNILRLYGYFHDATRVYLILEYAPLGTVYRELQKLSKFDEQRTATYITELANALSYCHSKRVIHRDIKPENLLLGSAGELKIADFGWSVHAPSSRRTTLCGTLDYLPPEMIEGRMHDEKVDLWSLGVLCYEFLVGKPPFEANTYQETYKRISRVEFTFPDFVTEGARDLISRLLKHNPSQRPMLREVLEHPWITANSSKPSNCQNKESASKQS
Put plainly: Inhibition of AurA at 30 uM by microfluidic mobility shift assay. The procedure, abridged:
as §1

Series [23] concerns the target T5, Protein kinase C zeta type (Homo sapiens) (UniProt Q05513).
T5 sequence (whole entry): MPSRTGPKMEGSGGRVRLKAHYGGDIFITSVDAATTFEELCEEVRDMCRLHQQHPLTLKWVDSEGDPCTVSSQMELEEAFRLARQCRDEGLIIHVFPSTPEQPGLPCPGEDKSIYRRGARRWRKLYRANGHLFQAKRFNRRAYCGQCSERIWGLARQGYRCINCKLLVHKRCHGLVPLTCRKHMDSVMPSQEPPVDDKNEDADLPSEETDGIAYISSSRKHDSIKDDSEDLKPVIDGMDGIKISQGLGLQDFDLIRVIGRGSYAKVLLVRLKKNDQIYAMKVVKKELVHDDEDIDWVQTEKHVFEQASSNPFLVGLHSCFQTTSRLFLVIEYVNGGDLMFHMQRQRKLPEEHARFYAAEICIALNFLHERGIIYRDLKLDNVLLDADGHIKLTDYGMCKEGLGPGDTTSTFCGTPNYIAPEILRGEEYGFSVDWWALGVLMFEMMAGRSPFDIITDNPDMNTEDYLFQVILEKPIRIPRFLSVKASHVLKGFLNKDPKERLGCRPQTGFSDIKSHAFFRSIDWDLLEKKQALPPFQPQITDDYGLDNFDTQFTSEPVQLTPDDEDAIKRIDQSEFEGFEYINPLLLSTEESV
In words: Inhibition of PKCz at 30 uM by microfluidic mobility shift assay. The procedure, abridged:
as §1

Converted amounts (≈) assume the structure as drawn.

Chain of RAC-alpha serine/threonine-protein kinase (Homo sapiens) (P31749 whole entry): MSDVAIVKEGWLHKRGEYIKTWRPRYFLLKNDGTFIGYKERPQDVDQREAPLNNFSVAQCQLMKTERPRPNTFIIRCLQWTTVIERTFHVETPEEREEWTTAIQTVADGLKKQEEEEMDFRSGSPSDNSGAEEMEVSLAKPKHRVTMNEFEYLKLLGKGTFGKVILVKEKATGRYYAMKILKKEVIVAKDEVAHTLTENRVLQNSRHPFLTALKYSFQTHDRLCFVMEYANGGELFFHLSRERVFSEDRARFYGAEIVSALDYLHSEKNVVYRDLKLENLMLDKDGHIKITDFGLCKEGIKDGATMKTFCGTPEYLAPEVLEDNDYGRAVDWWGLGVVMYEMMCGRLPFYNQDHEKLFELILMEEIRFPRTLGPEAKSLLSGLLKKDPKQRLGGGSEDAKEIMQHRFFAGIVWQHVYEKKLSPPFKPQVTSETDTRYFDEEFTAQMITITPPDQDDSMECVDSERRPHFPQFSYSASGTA
Chain of Tyrosine-protein kinase Lyn (P07948 2-512 limits assumed): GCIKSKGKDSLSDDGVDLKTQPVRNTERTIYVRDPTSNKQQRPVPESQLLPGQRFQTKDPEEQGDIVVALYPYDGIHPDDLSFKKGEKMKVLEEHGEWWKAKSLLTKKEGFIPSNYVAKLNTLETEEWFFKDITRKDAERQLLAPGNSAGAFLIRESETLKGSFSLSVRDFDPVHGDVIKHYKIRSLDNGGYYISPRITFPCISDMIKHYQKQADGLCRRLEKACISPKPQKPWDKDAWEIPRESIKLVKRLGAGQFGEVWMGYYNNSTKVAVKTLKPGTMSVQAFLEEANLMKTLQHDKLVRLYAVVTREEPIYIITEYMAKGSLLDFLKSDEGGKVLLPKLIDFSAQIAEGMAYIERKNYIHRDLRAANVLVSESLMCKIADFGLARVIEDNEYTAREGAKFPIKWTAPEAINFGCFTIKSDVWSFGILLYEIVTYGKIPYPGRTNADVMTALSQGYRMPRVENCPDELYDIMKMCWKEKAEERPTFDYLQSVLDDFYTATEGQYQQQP
Chain of Mitogen-activated protein kinase 1 (Homo sapiens) (P28482 whole entry): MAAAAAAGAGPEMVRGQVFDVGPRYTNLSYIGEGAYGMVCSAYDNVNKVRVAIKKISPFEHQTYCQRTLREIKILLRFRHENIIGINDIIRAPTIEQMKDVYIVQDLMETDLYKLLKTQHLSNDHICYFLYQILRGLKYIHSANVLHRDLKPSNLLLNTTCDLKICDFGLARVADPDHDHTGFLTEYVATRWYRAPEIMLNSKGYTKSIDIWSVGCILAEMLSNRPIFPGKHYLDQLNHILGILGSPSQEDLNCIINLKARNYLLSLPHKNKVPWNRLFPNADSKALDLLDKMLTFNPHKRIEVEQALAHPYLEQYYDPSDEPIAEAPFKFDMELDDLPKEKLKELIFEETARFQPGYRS
Chain of MAP kinase-activated protein kinase 2 (P49137 whole entry, looked up): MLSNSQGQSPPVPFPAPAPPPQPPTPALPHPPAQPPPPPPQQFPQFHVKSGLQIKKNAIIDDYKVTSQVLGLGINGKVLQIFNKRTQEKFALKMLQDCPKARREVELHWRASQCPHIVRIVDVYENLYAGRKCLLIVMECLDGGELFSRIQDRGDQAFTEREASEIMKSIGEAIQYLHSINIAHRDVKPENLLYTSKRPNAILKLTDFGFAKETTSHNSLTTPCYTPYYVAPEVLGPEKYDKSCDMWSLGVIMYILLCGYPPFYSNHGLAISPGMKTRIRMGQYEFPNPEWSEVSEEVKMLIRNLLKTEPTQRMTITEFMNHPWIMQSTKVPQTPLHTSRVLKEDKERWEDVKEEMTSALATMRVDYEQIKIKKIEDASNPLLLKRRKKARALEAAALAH
Chain of Insulin receptor (Homo sapiens) (P06213 28-758 limits assumed): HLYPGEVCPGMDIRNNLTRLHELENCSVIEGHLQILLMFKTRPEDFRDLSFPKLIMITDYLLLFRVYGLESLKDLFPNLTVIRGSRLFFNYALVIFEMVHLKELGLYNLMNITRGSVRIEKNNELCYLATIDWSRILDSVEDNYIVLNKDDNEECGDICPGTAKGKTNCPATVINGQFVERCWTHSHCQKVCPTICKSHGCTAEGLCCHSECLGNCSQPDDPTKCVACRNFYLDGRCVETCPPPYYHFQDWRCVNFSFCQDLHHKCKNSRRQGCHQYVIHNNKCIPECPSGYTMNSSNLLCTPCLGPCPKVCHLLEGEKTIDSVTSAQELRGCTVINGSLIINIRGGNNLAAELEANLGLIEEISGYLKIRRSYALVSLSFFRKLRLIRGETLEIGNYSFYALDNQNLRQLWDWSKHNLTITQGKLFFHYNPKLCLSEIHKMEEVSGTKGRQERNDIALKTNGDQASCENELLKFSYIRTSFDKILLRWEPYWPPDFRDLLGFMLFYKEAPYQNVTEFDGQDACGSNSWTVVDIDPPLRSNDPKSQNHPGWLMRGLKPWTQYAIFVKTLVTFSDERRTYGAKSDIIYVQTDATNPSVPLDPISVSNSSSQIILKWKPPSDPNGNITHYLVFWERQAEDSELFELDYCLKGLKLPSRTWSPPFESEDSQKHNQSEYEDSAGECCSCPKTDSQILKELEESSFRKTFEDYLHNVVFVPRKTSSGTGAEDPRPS
Chain of Insulin receptor (Homo sapiens) (P06213 763-1382 limits assumed): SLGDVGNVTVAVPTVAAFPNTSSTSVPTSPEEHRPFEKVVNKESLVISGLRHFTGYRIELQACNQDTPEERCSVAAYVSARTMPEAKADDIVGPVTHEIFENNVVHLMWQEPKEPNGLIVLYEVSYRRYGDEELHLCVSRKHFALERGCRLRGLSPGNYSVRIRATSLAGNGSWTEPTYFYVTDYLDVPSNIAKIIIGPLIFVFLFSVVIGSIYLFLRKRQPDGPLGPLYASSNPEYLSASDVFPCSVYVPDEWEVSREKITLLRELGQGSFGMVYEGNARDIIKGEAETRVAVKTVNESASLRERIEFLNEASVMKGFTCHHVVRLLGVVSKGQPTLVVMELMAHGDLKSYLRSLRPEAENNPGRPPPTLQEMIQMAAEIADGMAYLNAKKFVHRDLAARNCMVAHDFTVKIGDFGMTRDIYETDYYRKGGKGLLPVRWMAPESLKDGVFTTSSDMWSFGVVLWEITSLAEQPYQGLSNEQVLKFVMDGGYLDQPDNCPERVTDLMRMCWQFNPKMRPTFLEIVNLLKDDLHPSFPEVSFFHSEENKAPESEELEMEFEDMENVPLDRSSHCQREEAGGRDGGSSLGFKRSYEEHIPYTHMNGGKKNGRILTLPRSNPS
Chain of Ribosomal protein S6 kinase alpha-1 (Homo sapiens) (Q15418 whole entry): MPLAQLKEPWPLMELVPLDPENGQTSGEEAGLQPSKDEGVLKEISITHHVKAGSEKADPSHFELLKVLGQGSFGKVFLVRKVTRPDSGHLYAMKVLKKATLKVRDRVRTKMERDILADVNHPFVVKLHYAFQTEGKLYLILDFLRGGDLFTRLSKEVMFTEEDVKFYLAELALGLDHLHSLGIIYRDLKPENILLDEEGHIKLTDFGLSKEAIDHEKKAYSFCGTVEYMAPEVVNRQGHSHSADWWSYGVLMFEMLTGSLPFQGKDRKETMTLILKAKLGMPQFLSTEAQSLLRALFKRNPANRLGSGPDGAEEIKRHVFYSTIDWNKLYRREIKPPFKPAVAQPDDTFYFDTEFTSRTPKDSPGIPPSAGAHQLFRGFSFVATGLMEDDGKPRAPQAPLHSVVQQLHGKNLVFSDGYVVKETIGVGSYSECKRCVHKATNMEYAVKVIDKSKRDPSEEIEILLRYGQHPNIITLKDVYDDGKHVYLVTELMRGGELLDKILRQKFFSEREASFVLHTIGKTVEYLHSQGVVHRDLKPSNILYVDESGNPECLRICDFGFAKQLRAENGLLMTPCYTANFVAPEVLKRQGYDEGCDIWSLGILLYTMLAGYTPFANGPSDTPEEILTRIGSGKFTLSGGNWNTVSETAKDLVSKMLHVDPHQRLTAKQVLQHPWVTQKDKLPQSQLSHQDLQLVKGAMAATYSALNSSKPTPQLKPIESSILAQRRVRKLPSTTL
Chain of Tyrosine-protein kinase Fyn (P06241 2-537 limits assumed): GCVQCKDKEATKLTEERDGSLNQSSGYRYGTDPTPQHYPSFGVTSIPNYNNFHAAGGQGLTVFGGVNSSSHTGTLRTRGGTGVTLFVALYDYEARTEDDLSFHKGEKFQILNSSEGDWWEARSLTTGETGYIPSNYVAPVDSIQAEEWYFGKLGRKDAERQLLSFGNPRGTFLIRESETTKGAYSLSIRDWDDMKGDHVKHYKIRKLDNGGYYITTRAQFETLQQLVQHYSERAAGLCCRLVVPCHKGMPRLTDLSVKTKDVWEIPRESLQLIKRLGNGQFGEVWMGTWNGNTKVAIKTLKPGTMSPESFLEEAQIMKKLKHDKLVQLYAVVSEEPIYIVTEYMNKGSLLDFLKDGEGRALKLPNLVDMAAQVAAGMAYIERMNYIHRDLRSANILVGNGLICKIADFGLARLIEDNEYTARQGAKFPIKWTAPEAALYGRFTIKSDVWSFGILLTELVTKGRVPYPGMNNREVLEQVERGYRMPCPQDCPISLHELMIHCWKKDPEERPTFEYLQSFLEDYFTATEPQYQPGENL
Chain of Tyrosine-protein kinase Lck (P06239 2-509 limits assumed): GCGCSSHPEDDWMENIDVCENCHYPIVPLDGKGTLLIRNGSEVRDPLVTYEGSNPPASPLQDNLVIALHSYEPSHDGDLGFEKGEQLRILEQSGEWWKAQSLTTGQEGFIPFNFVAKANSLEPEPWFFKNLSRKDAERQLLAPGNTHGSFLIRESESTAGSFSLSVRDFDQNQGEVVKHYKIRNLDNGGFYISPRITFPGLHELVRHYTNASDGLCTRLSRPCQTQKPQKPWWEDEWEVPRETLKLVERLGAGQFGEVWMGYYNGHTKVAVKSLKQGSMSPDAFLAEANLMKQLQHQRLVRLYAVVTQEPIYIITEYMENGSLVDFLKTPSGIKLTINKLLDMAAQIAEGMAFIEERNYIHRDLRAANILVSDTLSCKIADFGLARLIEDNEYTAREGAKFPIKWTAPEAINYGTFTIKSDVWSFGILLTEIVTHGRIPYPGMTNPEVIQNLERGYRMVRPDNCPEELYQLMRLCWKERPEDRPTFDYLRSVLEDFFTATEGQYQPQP

As to `Cc1[nH]c(=O)c2c(N)nn(C)c2c1-c1ccccc1`, the concentration in solution in series [1] (solubility) came to 2 µg/mL (≈ 0.00786 mM).

With `Nc1n[nH]c2cc(C3CCNCC3)[nH]c(=O)c12`, the solubility (commonly the concentration that dissolves in the medium under given conditions) in series [1] turned out to be 2340 µg/mL (≈ 10 mM).

In turn, `Cc1cc2c(c(N)nn2C)c(N2CCN(C)CC2)n1` had a solubility in [1] of 1160 µg/mL (≈ 4.47 mM).

`O=C1Nc2ccccc2/C1=C1/Nc2ccccc2C1=O` [INDIRUBIN] showed a solubility in series [1] of less than 1 µg/mL.

`Nc1n[nH]c2cc(-c3ccccc3)[nH]c(=O)c12` registered a solubility in [1] of 24 µg/mL (≈ 0.106 mM).

`Cc1cc2c(cn1)c(N)nn2C`: the inhibition (as a rule, the relative decrease from the control value, in per cent) in series [2] is -3%; in series [3], -3%; in series [4], -2%; in series [5] it was -2%; in series [6], 6%; in series [7], 0%. Moreover, the inhibition was 3% in [8]; 6% in series [9]; 2% in series [10]; -2% in [11]; 3% in series [12]; 2% in series [13]. Also, the inhibition in series [14] stood at 4%; in series [15] it was 2%; in [16], 2%; in series [17], 1%; in series [18], 1%; in series [19], 1%. Besides, the inhibition in series [20] was 10%; in series [21], 9%; in series [22] it was 3%.

`Cn1nc(N)c2c(=O)[nH]c(C3CCNCC3)cc21` yielded a solubility in series [1] of more than 15000 µg/mL.

On to `CC(C)(C)c1cc2[nH]nc(N)c2c(=O)[nH]1`, for which the inhibition came out at 14% in series [2]; 39% in series [4]; 65% in series [5]; 41% in series [6]; 3% in series [7]; 58% in series [8]. The inhibition in series [9] came to 12%; in series [10], 48%; in series [11] it was 4%; in series [12], 21%; in series [13] it was 3%; in [14], 40%. The inhibition in [15] is 14%; in series [16], 4%; in series [17], 75%; in series [18], 40%; in series [19] it was 22%; in series [20], 12%. For the same compound, the figures for the inhibition in series [21], in [23] and in series [22] were 1%, -9% and 34%, respectively.

In series [1], `Nc1c2c(=O)[nH]c(C3CCNCC3)cc2nn1-c1ccccc1` gave a solubility of 1430 µg/mL (≈ 4.61 mM).

Consider `Cc1cc2nn(-c3ccccc3)c(N)c2c(N2CCCCC2)n1`, for which the inhibition in [2] was -2%; in series [3] it was 5%; in series [4], 7%; in series [5], 10%; in [6] it was 7%; in series [7], 1%. Besides, the inhibition in [8] was 7%; in [9] it was 4%; in series [10], 7%; in [11] it was -7%; in series [12], 4%; in series [13], 10%. In addition, the inhibition in [14] was found to be 12%; in series [15], 7%; in series [16], 6%; in series [17] it was 2%; in series [18], 8%; in series [19] it was 4%. In addition, the figures for the inhibition in series [20], in [21] and in series [22] were -1%, 10% and 10%, respectively.
